Reference: ChEMBL document CHEMBL1157410, “7-aryl 1,5-dihydro-benzo[e][1,4]oxazepin-2-ones and analogs as non-steroidal progesterone receptor antagonists” (Bioorg Med Chem, 2008)

Each compound was assayed against T1, Progesterone receptor (Homo sapiens, UniProt P06401) (assay: Inhibition of progesterone receptor mediated progesterone-induced alkaline phosphatase activity in human T47D cells). Settings: not given.
T1 sequence (P06401 whole entry): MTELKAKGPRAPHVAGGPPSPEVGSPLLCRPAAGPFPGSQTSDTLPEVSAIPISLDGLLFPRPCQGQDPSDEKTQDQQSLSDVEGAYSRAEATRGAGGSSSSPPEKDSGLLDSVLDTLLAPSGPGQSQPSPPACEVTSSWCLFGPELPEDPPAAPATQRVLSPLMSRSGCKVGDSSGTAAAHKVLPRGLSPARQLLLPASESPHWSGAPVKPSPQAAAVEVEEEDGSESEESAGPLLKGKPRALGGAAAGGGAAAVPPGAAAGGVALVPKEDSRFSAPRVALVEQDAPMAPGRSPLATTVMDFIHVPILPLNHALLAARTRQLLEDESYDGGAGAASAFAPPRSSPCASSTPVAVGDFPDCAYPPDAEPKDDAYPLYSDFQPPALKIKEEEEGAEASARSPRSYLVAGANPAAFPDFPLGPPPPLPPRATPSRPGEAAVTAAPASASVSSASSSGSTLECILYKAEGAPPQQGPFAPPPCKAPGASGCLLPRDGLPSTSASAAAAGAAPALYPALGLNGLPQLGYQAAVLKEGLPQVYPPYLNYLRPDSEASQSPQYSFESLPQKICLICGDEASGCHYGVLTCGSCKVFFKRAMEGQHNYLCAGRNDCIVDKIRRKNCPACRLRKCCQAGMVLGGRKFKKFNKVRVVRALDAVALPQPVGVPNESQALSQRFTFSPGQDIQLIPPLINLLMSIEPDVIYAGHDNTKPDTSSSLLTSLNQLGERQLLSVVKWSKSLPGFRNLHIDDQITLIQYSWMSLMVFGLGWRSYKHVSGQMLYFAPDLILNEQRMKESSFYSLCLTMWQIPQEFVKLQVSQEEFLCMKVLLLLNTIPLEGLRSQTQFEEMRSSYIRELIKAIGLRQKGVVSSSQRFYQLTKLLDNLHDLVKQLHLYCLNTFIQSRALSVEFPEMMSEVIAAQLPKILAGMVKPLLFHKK
Type: cell-based

| Compound | IC50 |
| --- | --- |
| CCC1(c2cccs2)OCC(=O)Nc2ccc(-c3cc(F)cc(C#N)c3)cc21 (stereo not given) | 100 nM |
| O=C1COC(c2ccc(Cl)s2)(c2ccc(Cl)s2)c2cc(-c3ccc(F)c(Cl)c3)ccc2N1 | 1000 nM |
| CCC1(c2cccs2)OCC(=O)Nc2ccc(-c3csc(C#N)c3)cc21 (stereo not given) | 108 nM |
| CC(C)C1(c2cccs2)OCC(=S)Nc2ccc(-c3cc(F)cc(C#N)c3)cc21 (stereo not given) | 78.2 nM |
| CCCC1(c2cccs2)OCC(=O)Nc2ccc(-c3ccc(F)c(Cl)c3)cc21 (stereo not given) | 349 nM |
| O=C1COC(c2ccco2)(C(F)(F)C(F)(F)F)c2cc(-c3ccc(F)c(Cl)c3)ccc2N1 (stereo not given) | 82.4 nM |
| CC(C)C1(c2cccs2)OCC(=O)Nc2ccc(-c3cc(F)cc(C#N)c3)cc21 (stereo not given) | 138 nM |
| N#Cc1cc(F)cc(-c2ccc3c(c2)C(c2ccc(Cl)s2)(c2ccc(Cl)s2)OCC(=O)N3)c1 | 1000 nM |
| O=C1COC(c2ccco2)(c2ccco2)c2cc(-c3ccc(F)c(Cl)c3)ccc2N1 | 22.5 nM |
| N#Cc1cc(F)cc(-c2ccc3c(c2)C(c2ccco2)(C(F)(F)C(F)(F)F)OCC(=O)N3)c1 (stereo not given) | 34.1 nM |
| O=C1COC(c2cccs2)(c2cccs2)c2cc(-c3ccc(F)c(Cl)c3)ccc2N1 | 65.2 nM |
| CCC1(c2ccsc2)OCC(=O)Nc2ccc(-c3cc(F)cc(C#N)c3)cc21 (stereo not given) | 59.2 nM |
| CCC1(c2ccsc2)OCC(=O)Nc2ccc(-c3ccc(F)c(Cl)c3)cc21 (stereo not given) | 117 nM |
| N#Cc1cc(F)cc(-c2ccc3c(c2)C(c2cccs2)(c2cccs2)OCC(=O)N3)c1 | 26.6 nM |
| CCC1(c2cccs2)OCC(=O)Nc2ccc(-c3ccc(F)c(Cl)c3)cc21 (stereo not given) | 208 nM |
| O=C1COC(c2ccccc2)(c2ccccc2)c2cc(-c3ccc(F)c(Cl)c3)ccc2N1 | 88 nM |
| CC(C)C1(c2cccs2)OCC(=O)Nc2ccc(-c3ccc(F)c(Cl)c3)cc21 (stereo not given) | 366 nM |

Other lines, results leading:

| IC50 | Compound |
| --- | --- |
| 15 nM | CC1(C)OCC(=O)Nc2ccc(-c3cc(F)cc(Cl)c3)cc21 |
| 62.1 nM | CC1(C)OCC(=O)Nc2ccc(-c3ccccc3F)cc21 |
| 30.1 nM | CC1(C)OCC(=O)Nc2ccc(-c3ccc(F)c(Cl)c3)cc21 |
| 15.7 nM | CC1(C)OCC(=O)Nc2ccc(-c3cccc(F)c3F)cc21 |
| 34.6 nM | CC1(C)OCC(=O)Nc2ccc(-c3cc(Cl)cc(C#N)c3)cc21 |
| 677 nM | CC1=NCC(=O)Nc2ccc(-c3ccc(F)c(Cl)c3)cc21 |
| 30 nM | CC1(C)OCC(=O)Nc2ccc(-c3cc(F)cc(F)c3)cc21 |
| 29.1 nM | CC1(C)OCC(=O)Nc2ccc(-c3cc(Cl)cc(Cl)c3)cc21 |
| 65.5 nM | CC1(c2cccs2)OCC(=O)Nc2ccc(-c3ccc(F)c(Cl)c3)cc21 (stereo not given) |
| 14.9 nM | CC1(C)OCC(=O)Nc2ccc(-c3cccc(F)c3)cc21 |
| 105 nM | CN1CC(=O)Nc2ccc(-c3ccc(F)c(Cl)c3)cc2C1(C)C |
| 100 nM | CC1(C)OCC(=O)Nc2ccc(-c3ccc(F)cc3)cc21 |
| 62.5 nM | CCC1(c2ccco2)OCC(=O)Nc2ccc(-c3ccc(F)c(Cl)c3)cc21 (stereo not given) |
| 29.3 nM | CC1(C)OCC(=O)Nc2ccc(-c3ccc(F)c(F)c3)cc21 |
| 29.9 nM | CCC1(c2ccco2)OCC(=O)Nc2ccc(-c3coc(C#N)c3)cc21 (stereo not given) |

These compounds were tested against T2, Mineralocorticoid receptor (Homo sapiens) (UniProt P08235) (assay: Antagonist activity at cloned mineralocorticoid receptor-ligand binding domain expressed in african green monkey COS7 cells by GAL4 luciferase reporter assay). Settings: COS-7; concentration not given here.
T2 sequence (whole entry): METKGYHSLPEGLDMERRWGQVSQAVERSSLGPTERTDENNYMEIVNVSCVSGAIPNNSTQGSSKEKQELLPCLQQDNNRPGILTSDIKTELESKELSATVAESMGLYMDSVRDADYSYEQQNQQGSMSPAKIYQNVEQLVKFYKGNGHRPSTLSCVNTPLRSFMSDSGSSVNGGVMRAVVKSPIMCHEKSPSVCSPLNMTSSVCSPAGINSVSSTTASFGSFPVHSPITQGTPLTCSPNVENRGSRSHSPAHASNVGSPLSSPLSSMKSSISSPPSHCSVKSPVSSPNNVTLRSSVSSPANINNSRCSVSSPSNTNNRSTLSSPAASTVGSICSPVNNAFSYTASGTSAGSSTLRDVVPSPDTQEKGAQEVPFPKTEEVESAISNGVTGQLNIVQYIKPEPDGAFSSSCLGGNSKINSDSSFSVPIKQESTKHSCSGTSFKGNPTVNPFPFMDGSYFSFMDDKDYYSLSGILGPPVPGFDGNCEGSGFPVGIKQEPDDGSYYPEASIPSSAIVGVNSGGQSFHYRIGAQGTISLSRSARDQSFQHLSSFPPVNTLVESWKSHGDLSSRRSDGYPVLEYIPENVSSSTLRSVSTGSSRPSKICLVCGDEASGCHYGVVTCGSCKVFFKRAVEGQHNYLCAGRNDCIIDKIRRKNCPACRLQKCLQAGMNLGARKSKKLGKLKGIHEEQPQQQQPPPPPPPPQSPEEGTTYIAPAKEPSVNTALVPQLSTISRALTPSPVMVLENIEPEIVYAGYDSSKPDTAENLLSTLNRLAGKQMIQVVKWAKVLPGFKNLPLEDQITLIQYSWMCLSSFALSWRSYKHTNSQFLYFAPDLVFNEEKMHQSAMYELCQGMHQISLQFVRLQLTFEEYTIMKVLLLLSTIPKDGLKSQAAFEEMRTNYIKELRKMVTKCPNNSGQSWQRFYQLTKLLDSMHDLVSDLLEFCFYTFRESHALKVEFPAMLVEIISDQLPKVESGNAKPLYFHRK
Type: cell-based
How it was run: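 GAL4 DNA-binding domain fused to receptor ligand-binding domain, one-hybrid format. LBD fusion and GAL4_UAS (5 copies, E1b minimal TATA) luciferase reporter plasmids, 50 ng/well each, transfected 16 h into COS-7 cells. Cells grown in phenol red-free DMEM with 10% charcoal/dextran-treated FBS. Compound exposure 20 h, then luciferase read on lysates. Mean of at least duplicate determinations.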

| inhibition | Compound |
| --- | --- |
| 96% | CC#C[C@]1(O)CC[C@H]2[C@@H]3CCC4=CC(=O)CCC4=C3[C@@H](c3ccc(N(C)C)cc3)C[C@@]21C |

Each compound was assayed against T1, Progesterone receptor (assay: Agonist activity at progesterone receptor assessed as alkaline phosphatase activity in human T47D cells). Settings: not given.

| EC50 | Compound |
| --- | --- |
| 90 nM | CC1(C)OC(=O)Nc2ccc(-c3cc(F)cc(C#N)c3)cc21 |

Same assay, conditions: read-out: EC50

| EC50 | Compound |
| --- | --- |
| 35.8 nM | CC1(C)OCC(=S)Nc2ccc(-c3cc(F)cc(F)c3)cc21 |
